Measurements reported in ChEMBL document CHEMBL3124765, “Glucal-conjugated sterols as novel vascular leakage blocker: structure-activity relationship focusing on the C17-side chain” (Eur J Med Chem, 2014).
Active and inactive are the calls of the source. The rule behind the calls is not given here.

Tests used:
Homo sapiens [1] = species: Homo sapiens; experiment: Antiapoptotic activity against HREC assessed as reduction in VEGF-induced actin stress fibre formation at 10 to 20 ug/ml incubated for 60 mins prior to VEGF challenge measured after 60 mins by immunofluorescence microscopy; format: functional
Homo sapiens [2] = species: Homo sapiens; experiment: Antiapoptotic activity against VEGF-treated HREC assessed as enhancement of occludin integrity at 10 ug/ml incubated for 60 mins prior to VEGF challenge measured after 60 mins by immunofluorescence microscopy; format: functional
Homo sapiens [3] = species: Homo sapiens; experiment: Antiapoptotic activity against HREC at 10 ug/ml after 48 hrs by MTT assay; format: functional
Homo sapiens [4] = species: Homo sapiens; experiment: Antiapoptotic activity against HREC after 48 hrs by MTT assay; format: functional
Outline: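 Serum-deprived human retinal endothelial cells (passages 2–7, grown on gelatin-coated dishes in EBM-2/EGM-2 with 20% FBS) exposed to analogs for 48 h; viability read by MTT colorimetric assay. Single-point screen at 10 mg/mL; dose-response over […]. Controls were medium alone (0 h) and DMSO vehicle.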

Homo sapiens [5] = species: Homo sapiens; experiment: Antiapoptotic activity against HREC assessed as stabilization of cortical actin ring by measuring reduction of VEGF-induced actin stress fibre formation at 10 ug/ml incubated for 60 mins prior to VEGF challenge measured after 60 mins by immunofluorescence microscopy; format: functional
Homo sapiens [6] = species: Homo sapiens; experiment: Antiapoptotic activity against VEGF-treated HREC assessed as enhancement of occludin integrity at 10 ug/ml incubated for 60 mins prior to 50 ng/ml VEGF challenge measured after 60 mins by ZO-1 staining-based microscopy; format: functional
Homo sapiens [7] = species: Homo sapiens; experiment: Antiapoptotic activity against VEGF-treated HREC assessed as enhancement of occludin integrity at 1 to 10 ug/ml incubated for 60 mins prior to 20 ng/ml VEGF challenge measured after 60 mins by ZO-1 staining-based microscopy; format: functional
Mus musculus [8] = experiment: Inhibition of VEGF-induced retinal vascular leakage in C57BL/6 mouse diabetic retinopathy model at 10 ug/ml, […] after 24 hrs by FITC-dextran staining-based fluorescein angiography; format: functional, organism-based
Outline: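 Eight-week-old C57BL/6 mice received an intravitreal injection of VEGF (50 ng) with or without analog ([…]) in one eye, and DMSO vehicle (same total volume, […]) in the contralateral eye. After 24 h, 40-kDa FITC-dextran (3 mg) was injected into the left ventricle and circulated 5 min. Eyes were fixed in 4% PFA and retinas flat-mounted for fluorescence microscopy.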

Mus musculus [9] = experiment: Inhibition of retinal vascular leakage in C57BL/6 mouse diabetic retinopathy model at 10 ug/ml, […] after 24 hrs by FITC-dextran staining-based fluorescein angiography; format: functional, organism-based
Outline: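 Diabetes induced in C57BL/6 mice with streptozotocin 90 mg/kg i.p. in citrate buffer pH 4.5, daily for 4 days; mice with glucose >300 mg/dl 3 days later were used. Analog ([…]) given intravitreally to one eye, DMSO to the other; n=5/group. At 24 h, leakage assessed by FITC-dextran angiography and Evans blue extraction (620 nm) normalized to retinal weight, blood dye and circulation time.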

Mus musculus [10] = experiment: Inhibition of retinal vascular leakage in C57BL/6 mouse diabetic retinopathy model assessed as restoration of reduced occludin expression at 10 ug/ml, […] after 24 hrs by Western blotting analysis; format: functional, organism-based

| Compound | Activity (Homo sapiens [3]) | further results |
| --- | --- | --- |
| CC(=O)OC[C@H]1OC(O[C@H]2CC[C@@]3(C)C(=CC[C@H]4[C@@H]5CC[C@H]([C@@](C)(O)CCCC(C)C)[C@@]5(C)CC[C@@H]43)C2)C=C[C@@H]1OC(C)=O (stereo partly specified) |  | Activity (Homo sapiens [1]): Active |
| CC(=O)OC[C@H]1OC(O[C@H]2CC[C@@]3(C)C(=CC[C@H]4[C@@H]5CC[C@H](/C(C)=N/OC6C=CCCC6)[C@@]5(C)CC[C@@H]43)C2)C=C[C@@H]1OC(C)=O (stereo partly specified) | Active | Activity (Homo sapiens [2]): Active; Activity (Homo sapiens [4]): Dose-dependent effect; Activity (Homo sapiens [5]): Active |
| CCCCCO/N=C(\C)[C@H]1CC[C@H]2[C@@H]3CC=C4C[C@@H](OC5C=C[C@H](OC(C)=O)C(COC(C)=O)O5)CC[C@]4(C)[C@H]3CC[C@]12C (single isomer, unassigned) | Active |  |
| CC(=O)OC[C@H]1OC(O[C@H]2CC[C@@]3(C)C(=CC[C@H]4[C@@H]5CC[C@H](/C(C)=N/O)[C@@]5(C)CC[C@@H]43)C2)C=C[C@@H]1OC(C)=O (stereo partly specified) | Active |  |
| CC(=O)OC[C@H]1OC(O[C@H]2CC[C@@]3(C)C(=CC[C@H]4[C@@H]5CC[C@H](/C(C)=N/OCc6ccccc6)[C@@]5(C)CC[C@@H]43)C2)C=C[C@@H]1OC(C)=O (stereo partly specified) | Active | Activity (Homo sapiens [2]): Active; Activity (Homo sapiens [4]): Dose-dependent effect; Activity (Homo sapiens [5]): Active |
| CC(=O)OC[C@H]1OC(O[C@H]2CC[C@@]3(C)C(=CC[C@H]4[C@@H]5CC[C@H](/C(C)=N/OCC=C(C)C)[C@@]5(C)CC[C@@H]43)C2)C=C[C@@H]1OC(C)=O (stereo partly specified) | Active |  |
| CC(=O)OC[C@H]1OC(O[C@H]2CC[C@@]3(C)C(=CC[C@H]4[C@@H]5CC[C@H]([C@H](C)CCCC(C)C)[C@@]5(C)CC[C@@H]43)C2)C=C[C@@H]1OC(C)=O (stereo partly specified) | Active | Activity (Homo sapiens [2]): Active; Activity (Homo sapiens [6]): Active; Activity (Homo sapiens [5]): Active; Activity (Homo sapiens [7]): Active |
| C#CCO/N=C(\C)[C@H]1CC[C@H]2[C@@H]3CC=C4C[C@@H](OC5C=C[C@H](OC(C)=O)[C@@H](COC(C)=O)O5)CC[C@]4(C)[C@H]3CC[C@]12C (stereo partly specified) | Active |  |
| CC(=O)OC[C@H]1OC(O[C@H]2CC[C@@]3(C)C(=CC[C@H]4[C@@H]5CC[C@H](/C(C)=N/OCc6cccnc6)[C@@]5(C)CC[C@@H]43)C2)C=C[C@@H]1OC(C)=O (stereo partly specified) | inactive |  |
| CC(C)=CCC[C@](C)(O)[C@H]1CC[C@]2(C)[C@@H]1[C@H](O)C[C@@H]1[C@@]3(C)CC[C@H](O[C@@H]4O[C@H](CO)[C@@H](O)[C@H](O)[C@H]4O[C@@H]4O[C@H](CO)[C@@H](O)[C@H](O)[C@H]4O)C(C)(C)[C@@H]3CC[C@]12C | Active |  |
| CC(=O)OCC1OC(O[C@H]2CC[C@@]3(C)C(=CC[C@H]4[C@@H]5CC[C@H](/C(C)=N/OC(C)C)[C@@]5(C)CC[C@@H]43)C2)C=C[C@@H]1OC(C)=O (single isomer, unassigned) | Active |  |
| CO/N=C(\C)[C@H]1CC[C@H]2[C@@H]3CC=C4C[C@@H](OC5C=C[C@H](OC(C)=O)C(COC(C)=O)O5)CC[C@]4(C)[C@H]3CC[C@]12C (single isomer, unassigned) | Active |  |
| C=C(CCC=C(C)C)[C@H]1CC[C@]2(C)[C@@H]1[C@H](O)C[C@@H]1[C@@]3(C)CC[C@H](O[C@@H]4O[C@H](CO)[C@@H](O)[C@H](O)[C@H]4O[C@@H]4O[C@H](CO)[C@@H](O)[C@H](O)[C@H]4O)C(C)(C)[C@@H]3CC[C@]12C | Active |  |
| C/C(=C\CCC(C)C)[C@H]1CC[C@H]2[C@@H]3CC=C4C[C@@H](OC5CCCCO5)CC[C@]4(C)[C@H]3CC[C@]12C (stereo partly specified) | Active |  |
| CC(=O)OCC1OC(O[C@H]2CC[C@@]3(C)C(=CC[C@H]4[C@@H]5CC[C@H](/C(C)=N/OC6CCCCC6)[C@@]5(C)CC[C@@H]43)C2)C=C[C@@H]1OC(C)=O (single isomer, unassigned) | Active |  |
| CC(=O)OC[C@H]1OC(O[C@H]2CC[C@@]3(C)C(=CC[C@H]4[C@@H]5CC[C@H](/C(C)=N/OC6CCCC6)[C@@]5(C)CC[C@@H]43)C2)C=C[C@@H]1OC(C)=O (stereo partly specified) | Active | Activity (Homo sapiens [2]): Active; inhibition (Mus musculus [8]): Active; Activity (Homo sapiens [6]): Active; Activity (Homo sapiens [4]): Dose-dependent effect; Activity (Homo sapiens [5]): Active; Activity (Homo sapiens [7]): Active; inhibition (Mus musculus [9]): Active; inhibition (Mus musculus [10]): Active |
| CCCCO/N=C(\C)[C@H]1CC[C@H]2[C@@H]3CC=C4C[C@@H](OC5C=C[C@H](OC(C)=O)C(COC(C)=O)O5)CC[C@]4(C)[C@H]3CC[C@]12C (single isomer, unassigned) | Active |  |
| CC(=O)OC[C@H]1OC(O[C@H]2CC[C@@]3(C)C(=CC[C@H]4[C@@H]5CC[C@H](/C(C)=C/CCC(C)C)[C@@]5(C)CC[C@@H]43)C2)C=C[C@@H]1OC(C)=O (stereo partly specified) | Active | Activity (Homo sapiens [1]): Active |
| CC(=O)OC[C@H]1OC(O[C@H]2CC[C@@]3(C)C(=CC[C@H]4[C@@H]5CC[C@H](/C(C)=N/OCC(C)C)[C@@]5(C)CC[C@@H]43)C2)C=C[C@@H]1OC(C)=O (stereo partly specified) | Active |  |
| CCO/N=C(\C)[C@H]1CC[C@H]2[C@@H]3CC=C4C[C@@H](OC5C=C[C@H](OC(C)=O)C(COC(C)=O)O5)CC[C@]4(C)[C@H]3CC[C@]12C (single isomer, unassigned) | Active |  |
| CC(=O)OC[C@H]1OC(O[C@H]2CC[C@@]3(C)C(=CC[C@H]4[C@@H]5CC[C@H](/C(C)=N/OCCC(C)C)[C@@]5(C)CC[C@@H]43)C2)C=C[C@@H]1OC(C)=O (stereo partly specified) | Active |  |
| C=CCO/N=C(\C)[C@H]1CC[C@H]2[C@@H]3CC=C4C[C@@H](OC5C=C[C@H](OC(C)=O)C(COC(C)=O)O5)CC[C@]4(C)[C@H]3CC[C@]12C (single isomer, unassigned) | Active |  |
